Measurements as given in ChEMBL document CHEMBL1770147, “Synthesis and antifungal activity of functionalized 2,3-spirostane isomers” (2011).
Converted amounts (≈) assume the structure as drawn.

Key:
Type in all cases: functional
[1] = tested on: Candida albicans; assay: Antifungal activity against Candida albicans ATCC 10231 assessed as reduction in growth after 48 hrs by broth microdilution method relative to control
In short: (§1)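 Growth was read as absorbance at 530 nm after incubation at 35 °C for 48 h. Percent reduction was calculated relative to control wells containing no antifungal, alongside a visual comparison of turbidity with those wells.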

[2] = tested on: Nakaseomyces glabratus; assay: Antifungal activity against Candida glabrata ATCC 48435 assessed as reduction in growth after 48 hrs by broth microdilution method relative to control; in short: as §1
[3] = tested on: Aspergillus fumigatus; assay: Antifungal activity against Aspergillus fumigatus ATCC 16424 reduction in growth after 48 hrs by broth microdilution method relative to control; in short: as §1
[4] = tested on: Cryptococcus neoformans; assay: Antifungal activity against Cryptococcus neoformans ATCC 36556 assessed as reduction in growth after 48 hrs by broth microdilution method relative to control; in short: as §1
[5] = tested on: Aspergillus fumigatus; assay: Antifungal activity against Aspergillus fumigatus ATCC 16424 after 48 hrs by broth microdilution method; conditions: ATCC 16424, 48 h
In short: (§2)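 Plates were incubated at 35 °C for 48 h. MIC was reported only where both criteria held: turbidity clearly lower than in control wells without antifungal on visual comparison, and growth reduced by more than 50% relative to those controls, measured as absorbance at 530 nm.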

[6] = tested on: Candida albicans; assay: Antifungal activity against Candida albicans ATCC 10231 after 48 hrs by broth microdilution method; conditions: ATCC 10231, 48 h; in short: as §2
[7] = tested on: Cryptococcus neoformans; assay: Antifungal activity against Cryptococcus neoformans ATCC 36556 after 48 hrs by broth microdilution method; conditions: ATCC 36556, 48 h; in short: as §2
[8] = tested on: Nakaseomyces glabratus; assay: Antifungal activity against Candida glabrata ATCC 48435 after 48 hrs by broth microdilution method; conditions: ATCC 48435, 48 h; in short: as §2

MIC50 [5] | MIC50 [6] | MIC50 [7] | MIC50 [8] | Compound | inhibition (INH) [1] | inhibition (INH) [2] | inhibition (INH) [3] | inhibition (INH) [4]
– | – | – | – | C[C@@H]1CC[C@@]2(OC1)O[C@H]1C[C@H]3[C@@H]4CC[C@H]5CC(=O)CC[C@]5(C)[C@H]4CC[C@]3(C)[C@H]1[C@@H]2C | <25% | <25% | <25% | <25%
> 128 µg/mL | 32 µg/mL (≈ 67.7 µM) | – | – | CC(=O)O[C@@H]1C[C@@]2(C)[C@@H](CC[C@@H]3[C@@H]2CC[C@]2(C)[C@@H]4[C@H](C[C@@H]32)O[C@]2(CC[C@@H](C)CO2)[C@H]4C)CC1=O | – | <25% | – | <25%
> 128 µg/mL | 16 µg/mL (≈ 33.7 µM) | 62.5 µg/mL (≈ 132 µM) | 6.25 µg/mL (≈ 13.2 µM) | CC(=O)O[C@@H]1C[C@@]2(C)[C@@H](CC[C@@H]3[C@@H]2CC[C@]2(C)[C@@H]4[C@H](C[C@@H]32)O[C@]2(CC[C@@H](C)CO2)[C@H]4C)C[C@H]1O | – | – | – | –
– | – | – | – | C[C@@H]1CC[C@@]2(OC1)O[C@H]1C[C@H]3[C@@H]4CC[C@H]5C[C@@H](O)[C@H](O)C[C@]5(C)[C@H]4CC[C@]3(C)[C@H]1[C@@H]2C | <25% | <25% | <25% | <25%
– | – | – | – | CC(=O)O[C@H]1C[C@@]2(C)[C@@H](CC[C@@H]3[C@@H]2CC[C@]2(C)[C@@H]4[C@H](C[C@@H]32)O[C@]2(CC[C@@H](C)CO2)[C@H]4C)C[C@@H]1O | <25% | <25% | <25% | <25%
– | – | – | – | CC(=O)O[C@H]1C[C@@H]2CC[C@@H]3[C@H](CC[C@]4(C)[C@@H]5[C@H](C[C@@H]34)O[C@]3(CC[C@@H](C)CO3)[C@H]5C)[C@@]2(C)C[C@@H]1O | <25% | <25% | <25% | <25%
– | – | – | – | CC(=O)O[C@H]1C[C@@]2(C)[C@@H](CC[C@@H]3[C@@H]2CC[C@]2(C)[C@@H]4[C@H](C[C@@H]32)O[C@]2(CC[C@@H](C)CO2)[C@H]4C)C[C@H]1O | <25% | <25% | <25% | <25%
– | – | – | – | CC(=O)O[C@@H]1C[C@@H]2CC[C@@H]3[C@H](CC[C@]4(C)[C@@H]5[C@H](C[C@@H]34)O[C@]3(CC[C@@H](C)CO3)[C@H]5C)[C@@]2(C)C[C@@H]1O | <25% | <25% | <25% | <25%
16 µg/mL (≈ 38.4 µM) | – | – | > 62.5 µg/mL | C[C@@H]1CC[C@@]2(OC1)O[C@H]1C[C@H]3[C@@H]4CC[C@H]5C[C@@H](O)CC[C@]5(C)[C@H]4CC[C@]3(C)[C@H]1[C@@H]2C [TIGOGENIN] | <25% | – | – | <25%
